Rows were chosen to be rich in hits. Some 3.8% of all compounds tested hit in one or more screens of this group.
hERG rescue: compounds protecting human hERG from proarrhythmic drug block; activation (rescue from dofetilide block), less the hit threshold, % at 10 µM; hit rate 0.51% among 310,000; CHO-hERG, FluxOR thallium flux, dofetilide IC70 present;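 active means activation above the mean of controls blocked by dofetilide plus 5 SD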;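 further: thallium influx through hERG after potassium depolarization seen as dye fluorescence rise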
Target sequence (Q12809 whole entry, looked up): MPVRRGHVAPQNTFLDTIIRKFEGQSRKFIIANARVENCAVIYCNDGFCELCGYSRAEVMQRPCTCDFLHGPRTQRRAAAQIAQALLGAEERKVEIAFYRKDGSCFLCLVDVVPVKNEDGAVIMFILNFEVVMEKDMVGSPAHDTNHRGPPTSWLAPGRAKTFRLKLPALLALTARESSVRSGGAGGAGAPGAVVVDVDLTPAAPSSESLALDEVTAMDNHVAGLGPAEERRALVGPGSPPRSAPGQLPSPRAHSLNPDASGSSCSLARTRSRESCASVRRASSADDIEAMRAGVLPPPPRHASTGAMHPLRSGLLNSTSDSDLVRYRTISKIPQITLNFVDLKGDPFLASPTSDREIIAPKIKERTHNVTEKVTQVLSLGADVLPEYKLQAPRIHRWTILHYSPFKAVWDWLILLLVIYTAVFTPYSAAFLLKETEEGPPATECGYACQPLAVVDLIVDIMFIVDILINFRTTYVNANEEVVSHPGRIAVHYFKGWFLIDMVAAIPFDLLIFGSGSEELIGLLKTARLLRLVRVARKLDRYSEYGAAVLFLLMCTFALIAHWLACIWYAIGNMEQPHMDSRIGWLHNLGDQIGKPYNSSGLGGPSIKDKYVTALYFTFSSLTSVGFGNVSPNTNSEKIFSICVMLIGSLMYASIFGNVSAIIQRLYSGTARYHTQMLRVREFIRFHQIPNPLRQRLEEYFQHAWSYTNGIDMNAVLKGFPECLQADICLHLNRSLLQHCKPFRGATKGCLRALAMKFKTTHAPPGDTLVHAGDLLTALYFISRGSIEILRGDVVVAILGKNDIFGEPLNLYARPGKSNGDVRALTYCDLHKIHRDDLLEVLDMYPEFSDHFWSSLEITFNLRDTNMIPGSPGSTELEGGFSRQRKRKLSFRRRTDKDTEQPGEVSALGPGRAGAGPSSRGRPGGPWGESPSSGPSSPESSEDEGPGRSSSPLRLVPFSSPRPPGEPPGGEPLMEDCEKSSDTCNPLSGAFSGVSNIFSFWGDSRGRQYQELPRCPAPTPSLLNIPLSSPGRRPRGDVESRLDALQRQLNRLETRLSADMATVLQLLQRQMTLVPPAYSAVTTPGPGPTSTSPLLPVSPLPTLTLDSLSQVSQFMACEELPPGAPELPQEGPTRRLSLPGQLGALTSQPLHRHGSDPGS
KCNK9 block: inhibitors of human KCNK9 two-pore domain potassium channel | Q9NPC2 | HEK293 KCNK9, FluxOR thallium flux fluorescence; stronger effect = lower value | B-score at 10 µM | hit rate 1.2% among 310,000 | AID 488922;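 active means ratio B-score over 3 SD below the library mean, with starting fluorescence within 5 SD of its mean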;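 further: negative B-score means less thallium flux so channel inhibition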
KCNQ1 block: blocks the human KCNQ1 potassium channel; P51787; CHO-K1 KCNQ1, FluxOR thallium flux fluorescence; stronger effect = higher value; B-score at 10 µM; hit rate 1.3% among 310,000; AID 2642;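 active means compounds whose thallium flux B-score, printed positive for inhibition, exceeds three library SD while starting fluorescence stays within three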;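 further: channel opened by potassium depolarization with thallium stimulus after 20 min compound exposure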
KCNQ1 act: potentiators or activators of human KCNQ1 potassium channel; P51787; CHO-K1 KCNQ1, thallium flux FluxOR fluorescence; stronger effect = higher value; B-score at 10 µM; hit rate 0.35% among 310,000;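 active means fluorescence ratio B-score, a plate-corrected score, at least three library SD, with initial intensity B-score within 5 SD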
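Assay system: CHO-K1 cells stably expressing KCNQ1. Medium: assay buffer for compound exposure, DMSO matched across wells. Timing: 37 °C overnight plating, 90-min dark dye load, 20-min compound pretreatment. Signal: kinetic FluxOR fluorescence, 10 s baseline plus 110 s post-stimulus.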
Kir21 inh: inhibitors of mouse Kir2.1 inward-rectifier potassium channel; HEK293-Kir2.1, FluxOR thallium flux fluorescence; stronger effect = lower value; B-score at 10 µM; hit rate 0.85% among 310,000;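 active means fluorescence ratio B-score at or below minus 3 SD of library scores, with starting-brightness B-score within 2 SD, cut at about -4.2 in these data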;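 further: channel flux triggered by added potassium and thallium sulfate stimulus; B-score of peak minus minimum fluorescence over baseline after thallium stimulus; more negative B-score means stronger Kir2.1 block with less thallium influx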
KCNK3 block: human KCNK3 channel inhibition, primary screen; hit rate 0.84% among 340,000; CHO-KCNK3 thallium flux, FluxOR fluorescence; stronger effect = lower value; AID 602410; O14649; B-score at 10 µM;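 active means B-score under library mean minus 4 SD, starting fluorescence ratio at most library mean plus 5 SD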;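 further: more negative B-score means stronger inhibition of thallium flux through KCNK3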
The depositor's hits bear a star; i = inactive; / = no result given.

SMILES	hERG rescue	KCNK9 block	KCNQ1 block	KCNQ1 act	Kir21 inh	KCNK3 block
CC(=O)c1ccc(NC(=O)Nc2ccc([N+](=O)[O-])cc2)cc1	-19	i	7*	i	-1.1	i
O=c1c2ccccc2n(CC(O)CN2CCCCC2)c2ccccc12 (stereo not drawn)	-5	-8.1*	i	i	0.07	i
NC(=O)c1nn(-c2ccccc2)nc1N	-10	i	i	i	-0.25	i
CCn1cc(CCC(=O)NC(C)c2ccccc2)c2ccccc21 (stereo not drawn)	-4	i	i	i	-6.1*	i
CCOc1c(CNCCN2CCOCC2)cccc1OC	-7	i	i	i	0.79	i
Cc1ccc(NC(=O)COc2cccc3ccccc23)c(O)c1	/	/	/	/	/	i
O=C(Nc1ccc(F)cc1)c1ccc2snnc2c1	-2	i	i	i	1.3	i
Cc1ccc(OCCCCNC2CCCC(C)C2C)c(C)c1 (stereo not drawn)	-6	i	6*	i	-7.4*	i
O=S(=O)(/C=C/c1ccccc1)N1CCN(c2ccccc2)CC1	-6	i	i	i	0.36	i
Cc1cccc(OCCn2c(=S)[nH]c3ccccc32)c1	-1	i	i	i	-1.5	i
O=S(=O)(Cc1ccccc1Cl)Nc1ccccn1	-2	i	i	i	-0.87	i
CSc1nnc(-c2sccc2OCc2ccc(C)cc2)n1C	-7	i	i	i	-4.3*	i
CN1CCN(S(=O)(=O)c2ccc3[nH]c(=O)oc3c2)CC1	-5	i	i	i	1.2	i
O=C(N/N=C/c1ccccc1)c1ccc(CN2C(=O)c3cccc4cccc2c34)cc1	-3	i	i	i	-1.4	i
C=CCNC(=S)NNc1nc2c(c(=O)[nH]1)C1(CCCCC1)Cc1ccccc1-2	-14	i	8*	i	3.7	i
O=[N+]([O-])c1ccc(S(=O)(=O)c2ccccc2)nc1	-23	i	i	i	-8.1*	i
CCn1c(SCC(=O)NC(=O)NCc2ccco2)nc2sc(C)c(C)c2c1=O	9.2*	i	i	12*	0.52	i
Brc1cccc(C=Nc2cccc3ncccc23)c1	-11	i	i	i	0.78	i
O=C(NC(NNc1ccc([N+](=O)[O-])cc1)(C(F)(F)F)C(F)(F)F)c1ccc(F)cc1	-12	i	6*	i	-0.87	i
NC1=NC2(CCCCC2)N=C(Nc2ccc(Br)cc2)N1	-13	i	i	i	0.16	i
Cc1scc(-c2n[nH]c(=S)n2Cc2ccccc2)c1C	-9	i	i	i	-0.62	i
CCOc1ccc(CCNC(=O)COC(=O)CCC(=O)c2cccs2)cc1OCC	-6	i	i	i	-5.3*	i
O=C1NC[C@H](Cc2ccccc2)N(CC2CCN(CCCCc3ccccc3)CC2)C1=O	/	/	/	/	/	i
COc1ccc(CN2CCN(Cc3ccc(Br)cc3)CC2)c(OC)c1OC	0	i	i	i	-4.8*	i
CCCOC(=O)C[N+](C)(C)CCOC1CC2CCC1(C)C2(C)C (stereo not drawn)	-11	i	i	i	-0.06	i
SMILES	hERG rescue	KCNK9 block	KCNQ1 block	KCNQ1 act	Kir21 inh	KCNK3 block
Cc1c(C(=O)N(C)C)sc(NC(=O)c2cccc([N+](=O)[O-])c2)c1C#N	-9	i	i	i	0.83	i
CON/C=N/C(=S)Nc1ncc(C(F)(F)F)cc1Cl	15*	i	i	51*	0.16	i
Cc1ccc(C(=O)NNC(=S)NCC2CCCO2)cc1[N+](=O)[O-] (stereo not drawn)	-11	i	i	i	1.1	i
COC(=O)c1cc(-c2cccc(OC)c2)on1	7.2*	i	i	i	0.02	i
O=C1c2ccccc2C(Nc2ccccc2)N1c1cccnc1 (stereo not drawn)	-7	i	i	i	-0.24	i
CCCCn1c(=O)[nH]c(=O)c2c1nc(Cn1ncc(Cl)c(Cl)c1=O)n2CCC	-17	i	i	11*	0.06	i
O=C(CCN(CCO)Cc1ccccc1)Nc1ccc(Br)cc1	-8	i	i	i	-3	i
CCCCN(C(=O)c1cc2ccccc2o1)c1c(N)n(CC(C)C)c(=O)[nH]c1=O	-13	i	i	i	-2.4	i
CCn1c(COc2ccc(Cl)cc2)nnc1SCc1ccc(C#N)cc1	-6	i	i	i	-4.8*	i
O=C1c2ccccc2C(Nc2ccc(-c3nc4ccccc4[nH]3)cc2)N1Cc1ccco1 (stereo not drawn)	-13	i	i	i	0.48	-11*
C[C@@H](NC(=O)/C(C#N)=C/c1ccc(O)c(O)c1)c1ccccc1	/	/	/	/	/	i
CC(=O)N[C@H]1[C@H](OC2CCCCC2)O[C@H](COC(C)=O)[C@@H](OC(C)=O)[C@@H]1OC(C)=O	-2	i	i	8*	0.17	i
CCCCN(CCCC)c1nc(OC)nc(-n2nnc(C(C)=O)c2C)n1	-16	-6.6*	i	i	-0.01	i
CCCCC(C(=O)NC(C)(C)C)N(Cc1ccccc1Cl)C(=O)c1snc(C(N)=O)c1N (stereo not drawn)	-16	i	6*	i	0.09	i
COc1ccc(CN(C)CC(O)COc2ccc(C(=O)c3ccccc3)cc2)c(OC)c1OC (stereo not drawn)	-10	i	i	i	-4.3*	i
CCC(C)n1c(=S)[nH]c2c(sc3ccc([N+](=O)[O-])cc32)c1=O (stereo not drawn)	105*	i	i	i	1.2	i
CN1CCN(C(=O)c2c(O)c3cccc4c3n(c2=O)CC4)CC1	-5	i	i	i	0.24	i
N#CC1=C(SCc2ccccc2)NC(=O)CC1c1ccc(O)cc1 (stereo not drawn)	-11	i	i	i	-4.4*	i
CC(=O)c1c(C)[nH]c(C(=O)Nc2nc(-c3ccc(-c4ccccc4)cc3)cs2)c1C	-29	i	8*	i	1.8	i
CCN(CC)CCN(CC(=O)N(C1CCCCC1)C1CCCCC1)C(=O)c1ccco1	-10	i	i	i	-4.4*	i
CC(C)=CCc1cc(-c2oc3cc(O)cc(O)c3c(=O)c2O)ccc1O	-13	i	i	i	0.58	i
CCN(CC)C(=O)CN1C(=O)C2CC=C(Cl)CC2C1=O (stereo not drawn)	5.8*	i	i	i	1.2	i
COc1cccc(C(=O)C2CCCN(C(=O)CCc3scnc3C)C2)c1 (stereo not drawn)	-8	i	i	i	-0.24	i
COc1ccc(-c2oc(NC(=O)CSc3ncn[nH]3)c(C#N)c2-c2ccc(OC)cc2)cc1	-18	i	i	i	0.08	-13*
